Screening results deposited in PubChem BioAssay by Broad Institute.
An excerpt weighted towards active compounds, which were near 3.3% of everything screened.
C2C12 statin = protects C2C12 myotubes from simvastatin toxicity; ATP luminescence, 48 h; scaled: DMSO 0, geranylgeraniol control 100; rescue of ATP level, % at 7.49 µM; 330,000 tested, 0.78% active;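 active = mean ATP rescue above about 67%, or every replicate alone reaching that limit, limit read from the data, passing the limit was not always enough; inconclusive = no clear call, values can overlap the other calls; inactive = mean under the limit and some replicate under it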;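 also: myotubes were challenged with 10 µM simvastatin during compound exposure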
PglD DTNB = blocks C. jejuni PglD acetyltransferase activity. purified PglD enzyme, DTNB colorimetric CoA detection. inhibition, % at 12.5 µM. 360,000 tested, 0.098% active; in the data active = inhibition above about 16%, passing the limit was not always enough; inconclusive = no clear call, values can overlap the other calls
FGF22 binding = shifts melting point of recombinant human FGF22. Q9HCT0. recombinant FGF22 thermal shift, SYPRO orange fluorescence; percent of sucrose octasulfate shift, DMSO zero. activity (Tm shift, normalised), % at 9.99 µM. 340,000 tested, 1.5% active;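 active = mean Tm shift, scaled 0 neutral to 100 positive control, at about 1.3% or above, every replicate too, limit read from the data; inconclusive = no clear call, values can overlap the other calls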
DENV2 CPE rescue = DENV2-induced cell death inhibition. DENV2-infected cells, cytopathic effect rescue, plate reader. CPE inhibition, % at 9.99 µM. 350,000 tested, 1.7% active. AID 651640; in the data active = CPE inhibition above about 20%, passing the limit was not always enough; inconclusive = no clear call, values can overlap the other calls; tested in BHK-21 cells;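 also: 0% = median of neutral control wells and 100% = median of positive control wells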
Xi reactivation = X-chromosome reactivation activator; XiGFP mouse fibroblasts, % GFP-positive cells imaging, 3 d; cells co-treated with 5-aza-dC sensitizer; scaled so ellipticine positive control = 100%; activation, % at 7.58 µM; 360,000 tested, 0.055% active; AID 743238;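 active = mean normalized replicate activation at least 10% and every replicate at or above 10%; inconclusive = only one of the two criteria met; inactive = mean below 10% and not all replicates reach 10%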;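 also: 0% = median of on-plate neutral control wells and 100% = ellipticine 6 µM median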
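System: XiGFP fibroblasts, SV40-immortalized. Medium: DMEM plus 5-aza-dC sensitizer. Doses: single point. Timing: 3 d treatment, 15 min room-temperature fixation. Control set: ellipticine 6 µM.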
E-sel inducer = induces E-selectin expression in human endothelial cells; P16581; HUVEC E-selectin immunofluorescence imaging; normalized: neutral wells 0, TNF-alpha wells 100; activation, % at 7.58 µM; 260,000 tested, 0.37% active; AID 686992;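 active = mean E-selectin-positive cell signal at least 10% of the positive control, reached in at least 60% of replicates, without over 20% cell loss; inconclusive = no rule given, readout overlaps actives, possibly toxicity-flagged; inactive = the rest, including those meeting only one limit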
Target sequence (P16581 whole entry, looked up): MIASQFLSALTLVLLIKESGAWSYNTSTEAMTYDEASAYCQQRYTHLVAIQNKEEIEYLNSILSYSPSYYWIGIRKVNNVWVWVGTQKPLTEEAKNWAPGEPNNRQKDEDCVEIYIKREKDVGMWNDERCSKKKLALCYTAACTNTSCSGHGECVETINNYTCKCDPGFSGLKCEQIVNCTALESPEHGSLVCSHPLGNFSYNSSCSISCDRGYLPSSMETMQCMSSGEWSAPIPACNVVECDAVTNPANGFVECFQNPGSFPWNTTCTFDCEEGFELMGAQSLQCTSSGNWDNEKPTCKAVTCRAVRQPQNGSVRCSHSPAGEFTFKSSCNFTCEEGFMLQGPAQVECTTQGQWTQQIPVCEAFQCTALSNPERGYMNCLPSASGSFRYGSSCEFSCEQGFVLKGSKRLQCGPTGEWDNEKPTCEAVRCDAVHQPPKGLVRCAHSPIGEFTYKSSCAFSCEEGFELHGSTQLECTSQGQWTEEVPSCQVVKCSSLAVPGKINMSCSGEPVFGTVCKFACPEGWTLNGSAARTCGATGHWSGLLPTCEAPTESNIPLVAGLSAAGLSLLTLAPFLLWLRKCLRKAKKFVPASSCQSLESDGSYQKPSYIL
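Read-out basis: % PE-positive cells; Test system: HUVEC primary endothelial cells; Technique: immunofluorescence imaging; Dosing: single-point compound dose.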
An asterisk follows results filed as active; ? = inconclusive; nt = no result given; ! = a repeat was not active.

SMILES | C2C12 statin | PglD DTNB | FGF22 binding | DENV2 CPE rescue | Xi reactivation | E-sel inducer
CC1=C(N2CCOCC2)CCC1=O | 1.6 | 0.1 | -0.3 | -6.1 | 0.1 | -0.1
CO[C@H]1CN(C)C(=O)c2cc(NC(=O)Cc3ccccc3)ccc2OC[C@H](C)N(C(=O)c2ccccc2F)C[C@H]1C | -11.9 | 1.1 | -0.1 | -5.6 | 0.4 | 0.2
CN1CCN(/N=C/c2cccc(Cl)c2Cl)CC1 | nt | nt | 44.0* | 2.1 | 0.0 | nt
Cc1ccc2c(c1)N(CCCC(=O)NCc1ccc3c(c1)OCO3)C(=O)CO2 | -0.1 | 0.4 | 0.0 | 91.7* | 0.2 | 0.0
O=C(O)c1ccccc1C(=O)OC1CCCC2CCCC21 (stereo not given) | nt | nt | 43.2* | 0.0 | 0.2 | 0.2
C[C@@H]1CN([C@@H](C)CO)C(=O)Cc2cc(NC(=O)Nc3ccc(C(F)(F)F)cc3)ccc2O[C@@H]1CN(C)C(=O)NC1CCCCC1 | -191.8 | 2.3 | -0.3 | -1.3 | 1.6 | 5.3
CCc1c(C(=O)Nc2cc(C(=O)OC)ccc2C)csc1C | 7.1 | -3.3 | 0.1 | 87.7* | 0.3 | 0.9
CC(=O)Oc1ccc(C2=Cc3ccc(OC(C)=O)cc3OC2C)cc1 (stereo not given) | 7.0 | 4.5 | 43.4* | -2.7 | 0.5 | 118.3*
CC(=O)Oc1cccc(C2=CC(=O)CC(C)(C)C2=O)c1 | 2.6 | -0.7 | 0.0 | 21.6* | 0.7 | 2.6
Cc1ccc(-c2ccc(/C=C3/NC(=O)NC3=O)o2)cc1[N+](=O)[O-] | nt | 2.0 | 0.2 | -0.3 | 0.1 | nt
COCCNC(=O)c1cc(-c2ccccc2)n(Cc2cc(C)no2)n1 | -13.2 | -3.6 | 0.3 | 21.7* | 0.0 | 0.1
C[C@@H]1CCCCO[C@@H](CN(C)S(=O)(=O)c2ccc(Cl)cc2)[C@H](C)CN([C@@H](C)CO)C(=O)c2cc(N(C)C)ccc2O1 | -28.8 | nt | nt | nt | -0.9 | -0.1
CCCNC(=O)C[C@H]1CC[C@@H]2[C@H](COC[C@@H](O)CN2Cc2ccncc2)O1 | 12.1 | 14.4 | 0.1 | -1.5 | 0.1 | -0.2
CCN(C(=O)COC(=O)c1ccccc1NC(=O)c1ccco1)C1CCS(=O)(=O)C1 (stereo not given) | 1.9 | 9.4 | 43.2* | 8.9 | 0.0 | nt
C[C@@H]1CN([C@H](C)CO)C(=O)c2cc(NC(=O)Nc3cccc4ccccc34)ccc2O[C@@H](C)CCCCO[C@@H]1CN(C)CC1CCCCC1 | nt | 2.0 | -0.4 | 45.2* | -1.1 | 1.2
O=C(C1=C[C@@H](c2csc3ccccc23)C[C@@H](OCCCCO)O1)N1CCCCCCC1 | nt | -2.6 | -0.2 | -5.5 | nt | nt
COc1ccc(Nc2nnc(-c3ccc(C)cc3)c3ccccc23)cc1C(=O)N1CCCCC1 | -7.7 | -2.7 | -0.1 | 0.1 | 0.2 | 1.0
C[C@H](CO)N1C[C@H](C)[C@H](CN(C)C(=O)Nc2ccccc2)Oc2ccc(NS(=O)(=O)c3ccccc3)cc2CC1=O | 15.9 | 0.4 | -0.2 | 33.6* | 0.0 | 0.2
C[C@@H]1CCCCO[C@@H](CN(C)Cc2ccncc2)[C@@H](C)CN([C@H](C)CO)C(=O)c2cc(NS(=O)(=O)c3ccccc3)ccc2O1 | nt | 5.3 | 0.3 | 7.2 | 0.0 | nt
CC(C)N(C(=O)CSc1nnc(CSc2ncccn2)n1C)C(C)C | 7.0 | -162.0 | 0.0 | 32.7* | 0.0 | 0.1
Cc1ccc(/C=N/NC(=O)c2n[nH]c3c2CCCC3)cc1 | nt | 1.4 | 0.1 | -4.2 | 0.2 | 0.1
CCCC(=O)Nc1ccc2c(c1)C(=O)N(C)[C@H]1CC[C@H](CC(=O)NCCCN(C)C)O[C@@H]1CO2 | -7.2 | 3.7 | 0.0 | 60.7* | 0.1 | 0.0
CCOc1ccc2[nH]c3ncccc3c(=O)c2c1 | 15.8 | nt | -0.4 | 30.2* | 0.1 | -0.2
CC(C)NC(=O)N1[C@@H](CO)[C@@H]2c3ccccc3N(C(=O)Nc3cccc(Cl)c3)C[C@@H]21 | -0.9 | -1.7 | 0.1 | -4.9 | 0.0 | -0.1
O=C(NC1CCCCC1)N[C@H]1C=C[C@@H](CC(=O)N2CCOCC2)O[C@@H]1CO | 3.5 | -1.7 | 0.2 | 107.9* | -0.2 | -0.5
